According to ChEMBL document CHEMBL1129732, “Potent, cell active, non-thiol tetrapeptide inhibitors of farnesyltransferase” (J Med Chem, 1996):

Key:
[1] = target: Protein farnesyltransferase (Homo sapiens, UniProt P49354+P49356); test: Inhibition of Farnesyltransferase; format: protein-complex assay
[2] = target: Geranylgeranyl transferase type I (Homo sapiens, UniProt P49354+P53609); test: Inhibition of Geranylgeranyl transferase type I; format: protein-complex assay
[3] = test system: Rat1; test: Inhibition of anchorage-independent growth of H-Ras-transformed rat-1 cells in soft agar; format: functional, cell-based
[4] = test system: NIH3T3; test: Highest tested nontoxic concentration (maximum tolerated dose) against NIH3T3 cells in XTT assay; format: functional, Mus musculus
Summary of the method: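 Untransformed NIH 3T3 cells were seeded at 2500 cells/well. Cells were incubated 48 h at 37 °C, then XTT with phenazine methosulfate was added. XTT reduction served as the measure of live cells.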

SMILES	IC50 [1]	IC50 [2]	IC50 [3]	MTD [4]
CSCC[C@H](NC(=O)[C@@H]1Cc2ccccc2CN1C(=O)[C@@H](NC(=O)c1c[nH]cn1)C(C)C)C(=O)O	84 nM	25800 nM	–	–
CC(C)(C)[C@H](NCCCc1cnc[nH]1)C(=O)N1Cc2ccccc2C[C@H]1C(=O)N[C@@H](CCC(N)=O)C(=O)O	20 nM	106000 nM	–	–
CC(C)(C)[C@H](NC(=O)Cc1c[nH]cn1)C(=O)N1Cc2ccccc2C[C@H]1C(=O)N[C@@H](CCC(N)=O)C(=O)O	28 nM	–	3900 nM	>150 µM
CSCC[C@H](NC(=O)[C@@H]1Cc2ccccc2CN1C(=O)[C@@H](NC(=O)Cc1c[nH]cn1)C(C)C)C(=O)O	6.6 nM	2020 nM	50000 nM	>150 µM
CSCC[C@H](NC(=O)[C@@H]1Cc2ccccc2CN1C(=O)[C@@H](NCc1c[nH]cn1)C(C)C)C(=O)O	114 nM	17400 nM	–	–
CSCC[C@H](NC(=O)[C@@H]1Cc2ccccc2CN1C(=O)[C@@H](NCCc1c[nH]cn1)C(C)C)C(=O)O	0.79 nM	234 nM	3800 nM	>150 µM

Continued, in another order:

IC50 [1]	IC50 [2]	SMILES	IC50 [3]	MTD [4]
3.4 nM	30500 nM	CC(C)(C)[C@H](NCCc1c[nH]cn1)C(=O)N1Cc2ccccc2C[C@H]1C(=O)N[C@@H](CCC(N)=O)C(=O)O	3200 nM	–
6800 nM	–	CSCC[C@H](NC(=O)[C@H](Cc1ccccc1)NC(=O)[C@@H](NC(=O)[C@@H](N)Cc1cnc[nH]1)C(C)C)C(=O)O	–	–
4.4 nM	168000 nM	CC(C)(C)[C@H](NC(=O)CCc1c[nH]cn1)C(=O)N1Cc2ccccc2C[C@H]1C(=O)N[C@@H](CCC(N)=O)C(=O)O	–	–
